Data from ChEMBL document CHEMBL1124416, “5-(1-piperazinyl)-1H-1,2,4-triazol-3-amines as antihypertensive agents” (1989).

Columns and labels:
Rattus norvegicus [1] = species on record: Rattus norvegicus; type: functional, Artery; conditions: dose 100 mg/kg; route oral
Rattus norvegicus [2] = test: Assessment of antihypertensive activity at 100 mg/kg administered perorally by measuring the heart rate in rats; type: functional; conditions: route oral
Rattus norvegicus [3] = test: The antihypertensive activity was assessed by measuring the heart rate in rats when administered at 50 mg/kg; type: functional
Method in brief: (§1)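 16-week-old male SH rats (Okamoto) were dosed by oral gavage in 3% starch in normal saline (2 mL/kg), plus an oral saline load of 25 mL/kg. They were redosed at 24 h without the saline load. MABP and HR were taken by direct femoral arterial puncture under local anesthesia 4 h after the second dose. HR was rounded to 10 bpm.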

Rattus norvegicus [4] = test: The antihypertensive activity was assessed by measuring the heart rate in rats when administered at 10 mg/kg; type: functional
Method in brief: as §1

Rattus norvegicus [5] = test: The antihypertensive activity was assessed by measuring the mean arterial blood pressure in rats when administered at 10 mg/kg; type: functional
Method in brief: as §1

Rattus norvegicus [6] = test: The antihypertensive activity was assessed by measuring the mean arterial blood pressure in rats when administered at 50 mg/kg; type: functional
Method in brief: as §1

Rattus norvegicus [7] = test: The antihypertensive activity was assessed by measuring the heart rate in rats when administered at 30 mg/kg; type: functional
Method in brief: as §1

Rattus norvegicus [8] = test: The antihypertensive activity was assessed by measuring the mean arterial blood pressure in rats when administered at 30 mg/kg; type: functional
Method in brief: as §1

Rattus norvegicus [9] = test: The antihypertensive activity at 100 mg/kg administered perorally was assessed by measuring the mean arterial blood pressure (MABP) in rats; type: functional; conditions: route oral
Method in brief: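 Male SH rats (Okamoto, 16 weeks old) got 100 mg/kg by oral gavage in 3% starch in normal saline (2 mL/kg), then an oral 25 mL/kg saline load. They were redosed at 24 h without the load. MABP and HR were taken by direct femoral arterial puncture under local anesthesia 4 h after the second dose, in one to three rats per compound. Active: one rat reduced to 116 mmHg, or a two-rat average reduced to 122 mmHg.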

Row | Compound | MABP (Rattus norvegicus [1]) | HR (Rattus norvegicus [2]) | also measured
1 | Cc1cc(C)c(CN2CCN(c3n[nH]c(N)n3)CC2)c(C)c1 | 137 mmHg | 430 beats min-1 | –
2 | Nc1n[nH]c(N2CCN(CCNCc3ccncc3)CC2)n1 | 144 mmHg | 440 beats min-1 | –
3 | Nc1n[nH]c(N2CCN(CC3CC3)CC2)n1 | 104 mmHg | 390 beats min-1 | –
4 | Nc1n[nH]c(N2CCN(CC3CCCCC3)CC2)n1 | 123 mmHg | 420 beats min-1 | –
5 | Nc1n[nH]c(N2CCN(C/C=C/c3ccccc3)CC2)n1 | 101 mmHg | 430 beats min-1 | –
6 | Clc1cccc(Cl)c1NC1=NCCN1 [CLONIDINE] | 102 mmHg | 180 beats min-1 | –
7 | CC(=O)N1CCN(c2n[nH]c(N)n2)CC1 | 142 mmHg | 440 beats min-1 | –
8 | CN(C)CCCN1CCN(c2n[nH]c(N)n2)CC1 | 140 mmHg | 420 beats min-1 | –
9 | Nc1n[nH]c(N2CCN(Cc3ccco3)CC2)n1 | 114 mmHg | 410 beats min-1 | HR (Rattus norvegicus [3]): 370 beats min-1; HR (Rattus norvegicus [4]): 440 beats min-1; MABP (Rattus norvegicus [5]): 153 mmHg; MABP (Rattus norvegicus [6]): 102 mmHg; HR (Rattus norvegicus [7]): 440 beats min-1; MABP (Rattus norvegicus [8]): 115 mmHg
10 | CN(C)c1ccc(CN2CCN(c3n[nH]c(N)n3)CC2)c(Cl)c1 | 120 mmHg | 400 beats min-1 | –
11 | COc1ccccc1N1CCN(c2n[nH]c(N)n2)CC1 | 157 mmHg | 440 beats min-1 | –
12 | Nc1n[nH]c(N2CCN(Cc3ccc(Cl)c(Cl)c3)CC2)n1 | 95 mmHg | 330 beats min-1 | –
13 | Nc1n[nH]c(N2CCN(C(=O)c3ccco3)CC2)n1 | 142 mmHg | 410 beats min-1 | –
14 | Nc1n[nH]c(N2CCN(CC3CCCC3)CC2)n1 | 114 mmHg | – | HR (Rattus norvegicus [3]): 440 beats min-1; MABP (Rattus norvegicus [6]): 117 mmHg
15 | Nc1n[nH]c(N2CCN(CCCOc3ccccc3)CC2)n1 | 89 mmHg | 310 beats min-1 | –
16 | Nc1n[nH]c(N2CCN(CCc3ccccc3)CC2)n1 | 77 mmHg | 330 beats min-1 | HR (Rattus norvegicus [4]): 440 beats min-1; MABP (Rattus norvegicus [5]): 142 mmHg
17 | CN1CCN(c2n[nH]c(N)n2)CC1 | 116 mmHg | – | HR (Rattus norvegicus [3]): 440 beats min-1; HR (Rattus norvegicus [9]): 400 beats min-1; MABP (Rattus norvegicus [6]): 133 mmHg
18 | Nc1ccc(CN2CCN(c3n[nH]c(N)n3)CC2)cc1 | 109 mmHg | 380 beats min-1 | –
19 | Nc1n[nH]c(N2CCN(Cc3ccccc3F)CC2)n1 | 97 mmHg | 350 beats min-1 | HR (Rattus norvegicus [3]): 330 beats min-1; MABP (Rattus norvegicus [6]): 79 mmHg
20 | Cl.Cl.Nc1n[nH]c(N2CCN(Cc3cccc4ccccc34)CC2)n1 | 133 mmHg | 350 beats min-1 | –
21 | Nc1n[nH]c(N2CCN(c3ccccc3)CC2)n1 | 128 mmHg | 340 beats min-1 | –
22 | CC(C)(C)c1ccc(C(=O)N2CCN(c3n[nH]c(N)n3)CC2)cc1 | 141 mmHg | 400 beats min-1 | –
23 | Br.Br.Nc1n[nH]c(N2CCNCC2)n1 | 92 mmHg | 410 beats min-1 | –
24 | Cc1ccc(CN2CCN(c3n[nH]c(N)n3)CC2)cc1 | 112 mmHg | 340 beats min-1 | HR (Rattus norvegicus [3]): 350 beats min-1; MABP (Rattus norvegicus [6]): 70 mmHg
25 | COc1cc(CN2CCN(c3n[nH]c(N)n3)CC2)cc(OC)c1OC | 132 mmHg | 440 beats min-1 | –

Row | Compound | MABP (Rattus norvegicus [1]) | HR (Rattus norvegicus [2]) | also measured
26 | Nc1n[nH]c(N2CCN(Cc3ccc(F)cc3Cl)CC2)n1 | 145 mmHg | 410 beats min-1 | –
27 | Nc1n[nH]c(N2CCN(c3ccc(F)cc3)CC2)n1 | 151 mmHg | 420 beats min-1 | –
28 | CN(C)c1ccc(CN2CCN(c3n[nH]c(N)n3)CC2)cc1 | 111 mmHg | 380 beats min-1 | HR (Rattus norvegicus [3]): 440 beats min-1; MABP (Rattus norvegicus [6]): 129 mmHg
29 | CC(c1ccccc1)N1CCN(c2n[nH]c(N)n2)CC1 (stereo unspecified) | 136 mmHg | 370 beats min-1 | –
30 | Nc1n[nH]c(N2CCN(Cc3ccncc3)CC2)n1 | 142 mmHg | 380 beats min-1 | –
31 | Nc1n[nH]c(N2CCN(Cc3ccccc3)CC2)n1 | 102 mmHg | 360 beats min-1 | HR (Rattus norvegicus [4]): 400 beats min-1; MABP (Rattus norvegicus [5]): 118 mmHg
32 | CCCCc1ccc(CN2CCN(c3n[nH]c(N)n3)CC2)cc1 | 136 mmHg | 360 beats min-1 | –
33 | Nc1n[nH]c(N2CCN(Cc3c(Cl)cccc3Cl)CC2)n1 | 140 mmHg | 400 beats min-1 | –
34 | CN(C)c1ccc(CN2CCN(c3n[nH]c(N)n3)CC2)cc1Br | 116 mmHg | 320 beats min-1 | –
35 | Nc1n[nH]c(N2CCN(c3ccccn3)CC2)n1 | 133 mmHg | 430 beats min-1 | –
36 | Nc1n[nH]c(N2CCN(Cc3ccc(F)cc3)CC2)n1 | 97 mmHg | 360 beats min-1 | –
37 | Cc1cccc(CN2CCN(c3n[nH]c(N)n3)CC2)c1 | 132 mmHg | 440 beats min-1 | –
38 | Cc1ccccc1CN1CCN(c2n[nH]c(N)n2)CC1 | 131 mmHg | 410 beats min-1 | –
39 | C=CCN1CCN(c2nc(N)n[nH]2)CC1 | 96 mmHg | 360 beats min-1 | –
40 | Nc1n[nH]c(N2CCN(Cc3ccccc3[N+](=O)[O-])CC2)n1 | 135 mmHg | 430 beats min-1 | –
41 | CC(C)(C)c1ccc(CN2CCN(c3n[nH]c(N)n3)CC2)cc1 | 130 mmHg | 350 beats min-1 | –
42 | Nc1n[nH]c(N2CCN(Cc3cccc(C(F)(F)F)c3)CC2)n1 | 129 mmHg | 390 beats min-1 | –
43 | Nc1n[nH]c(N2CCN(Cc3ccc4ccccc4n3)CC2)n1 | 121 mmHg | 440 beats min-1 | –
44 | Nc1n[nH]c(N2CCN(C(=O)c3ccc(-c4ccccc4)cc3)CC2)n1 | 138 mmHg | 400 beats min-1 | –
45 | N#Cc1ccc(CN2CCN(c3nc(N)n[nH]3)CC2)cc1 | 127 mmHg | 420 beats min-1 | –
46 | Nc1n[nH]c(N2CCN(C(c3ccccc3)c3ccc(Cl)cc3)CC2)n1 (stereo unspecified) | 115 mmHg | 350 beats min-1 | –
47 | Cc1ccc(C)c(CN2CCN(c3n[nH]c(N)n3)CC2)c1 | 139 mmHg | 400 beats min-1 | –
48 | CC(C)C(=O)N1CCN(c2n[nH]c(N)n2)CC1 | 141 mmHg | 410 beats min-1 | –
49 | COc1ccc(CN2CCN(c3n[nH]c(N)n3)CC2)c(OC)c1OC | 147 mmHg | 420 beats min-1 | –
50 | Nc1n[nH]c(N2CCN(CCCc3ccccc3)CC2)n1 | 93 mmHg | 380 beats min-1 | HR (Rattus norvegicus [3]): 520 beats min-1; MABP (Rattus norvegicus [6]): 95 mmHg
